Source: publication PMC4191586 (Journal of Medicinal Chemistry, 2014)
“Also recorded” adds a separate entry of the source. Read-outs that look alike come from different tables or passages of the source.

Tests used:
[1] = tested on: PC43-10 CHO cells (express human RFC); settings: mean (SEM), previously published, cited from earlier work
[2] = tested on: RT16 CHO cells (express human FRα); settings: read-out: IC50 FRα RT16; without folic acid; mean (SEM); cited from earlier work
[3] = tested on: FRα- and PCFT-expressing tumor cells; settings: up; cited from earlier work
[4] = tested on: PC43-10 CHO cells (express human RFC); assay: Growth inhibition assay, RFC-expressing PC43-10 CHO cells; assay type: cell-based, Chinese hamster; settings: PC43-10, 96 h, read-out: IC50 RFC PC43-10
[5] = tested on: D4 CHO cells (express human FRβ); assay: Growth inhibition assay, FRβ-expressing D4 CHO cells; assay type: cell-based, Chinese hamster; settings: for IC50: CHO, read-out: IC50 FRβ D4; for IC50 FRβ D4: without folic acid, mean (SEM)
In short: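 D4 cells were seeded at ~2500–5000 per well in folate-free RPMI with 10% dialyzed FBS, 2 nM leucovorin and 2 mM L-glutamine. They were exposed to a range of drug concentrations for up to 96 h, with or without 200 nM folic acid in parallel. Viability was read by CellTiter-Blue fluorescence.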

[6] = tested on: R2/PCFT4 CHO cells (express human PCFT); assay: Growth inhibition assay, PCFT-expressing R2/PCFT4 CHO cells; assay type: cell-based, Chinese hamster; settings: R2/PCFT4, pH 7.2, read-out: IC50 PCFT R2/PCFT4
[7] = tested on: KB human nasopharyngeal carcinoma cells (express RFC, FRα, PCFT); assay: Growth inhibition assay, KB human tumor cells; assay type: cell-based; settings: for IC50: Homo sapiens, read-out: IC50 RFC/FRα/PCFT KB
[8] = biological target: FRα (Homo sapiens, UniProt P15328); assay: Competitive [3H]folic acid binding assay, FRα in RT16 cells; settings: 50 nM [3H]folic acid, folic acid = 1
In short: (§1)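 Cells plated 48 h ahead (~5 × 10^6) were acid-stripped of bound folate (pH 3.5 acetate/NaCl) and washed in ice-cold HEPES saline, pH 7.4. They were then incubated 15 min at 0 °C with 50 nM [3H]folic acid (0.5 Ci/mmol) across a range of unlabeled ligand concentrations. After NaOH lysis, bound label was read as pmol/mg protein.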

[9] = biological target: FRβ (Homo sapiens, UniProt P14207); assay: Competitive [3H]folic acid binding assay, FRβ in D4 cells; settings: 50 nM [3H]folic acid, folic acid = 1
In short: as §1

[10] = biological target: T1, GARFTase (Homo sapiens, UniProt P22102); assay: In situ GARFTase activity assay in KB cells; assay type: cell-based; settings: ratio of in situ GARFTase IC50s vs compound 7
T1 sequence (P22102 1-1010): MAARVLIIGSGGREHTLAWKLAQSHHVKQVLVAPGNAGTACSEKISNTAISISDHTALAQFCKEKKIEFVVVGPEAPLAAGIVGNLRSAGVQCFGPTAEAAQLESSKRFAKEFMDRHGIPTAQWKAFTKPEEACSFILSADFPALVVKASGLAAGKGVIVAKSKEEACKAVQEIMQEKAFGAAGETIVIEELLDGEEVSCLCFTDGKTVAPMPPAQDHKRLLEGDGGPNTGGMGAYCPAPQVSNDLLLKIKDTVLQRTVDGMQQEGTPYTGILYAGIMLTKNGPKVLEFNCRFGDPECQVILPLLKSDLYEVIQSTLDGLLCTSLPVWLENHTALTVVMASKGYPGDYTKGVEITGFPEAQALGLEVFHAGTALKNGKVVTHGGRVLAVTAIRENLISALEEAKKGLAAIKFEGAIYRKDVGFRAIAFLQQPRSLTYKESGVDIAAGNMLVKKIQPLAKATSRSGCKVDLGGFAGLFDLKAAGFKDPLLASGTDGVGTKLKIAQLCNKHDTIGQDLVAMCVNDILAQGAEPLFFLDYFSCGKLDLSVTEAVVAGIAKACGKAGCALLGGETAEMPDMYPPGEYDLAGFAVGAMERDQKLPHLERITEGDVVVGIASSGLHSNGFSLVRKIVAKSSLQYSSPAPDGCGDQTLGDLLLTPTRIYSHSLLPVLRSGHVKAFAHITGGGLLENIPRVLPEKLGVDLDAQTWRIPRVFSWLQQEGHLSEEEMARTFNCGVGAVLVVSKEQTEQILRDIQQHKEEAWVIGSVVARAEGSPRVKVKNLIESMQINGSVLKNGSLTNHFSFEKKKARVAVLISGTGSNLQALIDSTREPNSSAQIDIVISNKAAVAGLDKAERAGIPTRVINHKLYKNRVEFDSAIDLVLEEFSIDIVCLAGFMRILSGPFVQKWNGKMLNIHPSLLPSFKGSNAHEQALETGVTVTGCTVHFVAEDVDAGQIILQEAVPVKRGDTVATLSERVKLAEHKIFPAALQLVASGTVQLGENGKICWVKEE

[11] = tested on: KB cells; assay: Nucleoside/AICA protection of growth inhibition in KB cells; assay type: cell-based, human
In short: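 KB human nasopharyngeal carcinoma cells were grown in complete folate-free RPMI 1640 with 2 nM LCV, with a range of test compound concentrations. Runs had no additions or included 200 nM folic acid, adenosine (60 μM), thymidine (10 μM) or AICA (320 μM). Cell density was read by CellTiter Blue fluorescence and normalized to no-drug cells; experiments were performed in triplicate.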

Sequence of FRα (P15328 25-257): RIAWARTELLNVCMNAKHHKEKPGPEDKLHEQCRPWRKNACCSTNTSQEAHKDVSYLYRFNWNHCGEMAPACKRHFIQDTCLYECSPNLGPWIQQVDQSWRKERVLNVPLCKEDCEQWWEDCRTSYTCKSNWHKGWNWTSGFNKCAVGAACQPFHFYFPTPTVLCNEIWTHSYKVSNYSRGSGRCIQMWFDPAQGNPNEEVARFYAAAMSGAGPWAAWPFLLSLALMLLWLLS
Sequence of FRβ (P14207 17-255): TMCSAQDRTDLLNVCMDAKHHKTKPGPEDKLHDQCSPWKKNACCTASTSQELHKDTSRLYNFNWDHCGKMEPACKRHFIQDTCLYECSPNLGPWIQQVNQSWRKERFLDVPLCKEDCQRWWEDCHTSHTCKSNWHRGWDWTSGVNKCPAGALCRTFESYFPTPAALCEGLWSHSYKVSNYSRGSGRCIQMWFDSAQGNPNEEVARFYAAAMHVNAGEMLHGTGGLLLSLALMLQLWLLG

Compound | IC50 RFC PC43-10 [1] | IC50 ([1]; read-out: IC50 RFC PC43-10) | IC50 [2] | increase of cell growth inhibition compared to 8 [3] | IC50 [4] | IC50 [5] | IC50 FRβ D4 [5] | IC50 [6] | IC50 [7] | relative binding affinity to FRα (in words) [8] | relative binding affinity to FRβ (in words) [9] | fold reduction of KB potency relative to IC50 of 7 ([7]; KB cells, IC50 9 nM vs 0.26 nM) | fold less potent than 7 as GARFTase inhibitor in KB cells [10] | effect of AICA on inhibition of KB cell proliferation ([11]; AICA 320 μM) | effect of adenosine on inhibition of KB cell proliferation ([11]; adenosine 60 μM) | effect of thymidine on inhibition of KB cell proliferation ([11]; thymidine 10 μM)
Nc1nc2[nH]c(CCCc3ccc(C(=O)N[C@@H](CCC(=O)O)C(=O)O)s3)cc2c(=O)[nH]1 [Compound 7, (S)-2-({5-[3-(2-Amino-4-oxo-4,7-dihydro-3H-pyrrolo[2,3-d]pyrimidin-6-yl)-propyl]-thiophene-2-carbonyl}-amino)-pentanedioic Acid] | modest inhibition | 101 nM | 0.31 nM | ~10 fold |  |  |  |  |  |  |  |  |  |  |  | 
Nc1nc2[nH]c(CCCc3ccc(C(=O)O)s3)cc2c(=O)[nH]1 [Compound 9, 5-[3-(2-Amino-4-oxo-4,7-dihydro-3H-pyrrolo[2,3-d]pyrimidin-6-yl)-propyl]-thiophene-2-carboxylic Acid] |  |  |  |  | > 1000 nM | > 1000 nM | completely inactive | > 1000 nM | > 1000 nM | Substantially reduced | Substantially reduced; also recorded: undetectable binding |  |  |  |  | 
Nc1nc2[nH]c(CCCc3ccc(C(=O)N[C@@H](CC(=O)O)C(=O)O)s3)cc2c(=O)[nH]1 [Compound 10, (S)-2-({5-[3-(2-Amino-4-oxo-4,7-dihydro-3H-pyrrolo[2,3-d]pyrimidin-6-yl)-propyl]-thiophene-2-carbonyl}-amino)-butanedioic Acid] |  |  |  |  | > 1000 nM |  | substantially reduced activity | > 1000 nM | > 1000 nM | bound avidly to FRα |  |  |  |  |  | 
Nc1nc2[nH]c(CCCc3ccc(C(=O)N[C@@H](CCCC(=O)O)C(=O)O)s3)cc2c(=O)[nH]1 [Compound 11, (S)-2-({5-[3-(2-Amino-4-oxo-4,7-dihydro-3H-pyrrolo[2,3-d]pyrimidin-6-yl)propyl]thiophene-2-carbonyl}-amino)-hexanedioic Acid] |  |  |  |  | > 1000 nM |  |  | > 1000 nM |  |  | somewhat reduced | approximately 35 fold | ~6 fold | abolished the inhibitory effects | abolished the inhibitory effects | had no effect
Nc1nc2[nH]c(CCCc3ccc(C(=O)NCCCC(=O)O)s3)cc2c(=O)[nH]1 [Compound 12, 4-({5-[3-(2-Amino-4-oxo-4,7-dihydro-3H-pyrrolo[2,3-d]pyrimidin-6-yl)propyl]thiophene-2-carbonyl}-amino)-butanoic Acid] |  |  |  |  | > 1000 nM | > 1000 nM | complete inactivity | > 1000 nM | > 1000 nM | bound avidly to FRα | somewhat reduced; also recorded: distinctly reduced binding affinities |  |  |  |  | 
CCC[C@H](NC(=O)c1ccc(CCCc2cc3c(=O)[nH]c(N)nc3[nH]2)s1)C(=O)O [Compound 13, (S)-2-({5-[3-(2-Amino-4-oxo-4,7-dihydro-3H-pyrrolo[2,3-d]pyrimidin-6-yl)propyl]thiophene-2-carbonyl}-amino)-pentanoic Acid] |  |  |  |  | > 1000 nM | > 1000 nM | complete inactivity | > 1000 nM | > 1000 nM | bound avidly to FRα | somewhat reduced; also recorded: distinctly reduced binding affinities |  |  |  |  | 
